Source: ChEMBL document CHEMBL2069288, “Virtual screening leads to the discovery of novel non-nucleotide P2Y₁ receptor antagonists” (Bioorg Med Chem, 2012)

Experiments:
P2Y purinoceptor 1 [1] = target: T1, P2Y purinoceptor 1 (Homo sapiens, UniProt P47900); assay: Displacement of [125I]MRS2500 from human P2Y1R expressed in Sf9 cell membrane at 20 uM
Procedure, shortened: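 Binding screen used hP2Y1R-expressing Sf9 cell membranes and about 0.2 nM [125I]MRS2500. Each test compound was applied at 20 µM, and the value is percent inhibition of specific radioligand binding.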

P2Y purinoceptor 1 [2] = target: T1, P2Y purinoceptor 1; assay: Antagonist activity at human P2Y1R expressed in human 1321N1 cells assessed as inhibition of 2-MeSADP-induced increase in intracellular calcium mobilization at 10 uM; type: functional, cell-based
Procedure, shortened: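 hP2Y1R-expressing 1321N1 cells were kept in DMEM with 5% FBS and geneticin, grown overnight to about 60–80% confluency, and loaded with Calcium 4 dye for 1 h at room temperature without washing. Test compound at 10 µM was added 20 min before 2-MeSADP (30 nM; curves 10−9–10−5 M). Read-out was fluorescence (ex 485/em 525 nm), peak minus basal, in triplicate.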

P2Y purinoceptor 1 [3] = target: T1, P2Y purinoceptor 1; assay: Antagonist activity at human P2Y1R expressed in human 1321N1 cells assessed as inhibition of 2-MeSADP-induced increase in intracellular inositol phosphate generation; type: functional, cell-based
Procedure, shortened: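 In 1321N1 cells stably expressing hP2Y1R, cells were labeled 18–24 h at 37°C with 2-[3H]myo-inositol in inositol-free DMEM. Agonist-stimulated [3H]inositol phosphate accumulation was measured over 10 min at 37°C with 10 mM LiCl. Total inositol phosphates were separated by anion-exchange chromatography. IC50 is the mean of 3 independent concentration-effect curves.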

P2Y purinoceptor 1 [4] = target: T1, P2Y purinoceptor 1; assay: Displacement of [125I]MRS2500 from human P2Y1R expressed in Sf9 cell membrane
Procedure, shortened: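 Competition binding used membranes of Sf9 insect cells expressing hP2Y1R, with [125I]MRS2500 at approximately 0.2 nM.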

T1 sequence (P47900 whole entry): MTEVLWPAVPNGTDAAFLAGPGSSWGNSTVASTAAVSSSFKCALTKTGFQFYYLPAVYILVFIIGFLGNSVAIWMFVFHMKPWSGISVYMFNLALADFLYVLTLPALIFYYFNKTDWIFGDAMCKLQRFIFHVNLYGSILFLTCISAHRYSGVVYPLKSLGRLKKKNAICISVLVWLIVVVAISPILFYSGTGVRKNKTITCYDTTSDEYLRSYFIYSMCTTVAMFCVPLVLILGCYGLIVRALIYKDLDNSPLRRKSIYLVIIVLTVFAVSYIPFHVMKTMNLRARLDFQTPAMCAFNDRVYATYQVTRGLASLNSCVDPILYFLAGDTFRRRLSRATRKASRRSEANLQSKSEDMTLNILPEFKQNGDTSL

Row | SMILES | inhibition (P2Y purinoceptor 1 [1]) | inhibition (P2Y purinoceptor 1 [2]) | IC50 (P2Y purinoceptor 1 [3]) | Ki (P2Y purinoceptor 1 [4])
1 | COc1ccc(S(=O)(=O)Nc2ccc3c(c2)C(=O)Nc2ccccc2O3)cc1OC | 20% | – | – | –
2 | Cn1nnc2c(Cc3ccc(S(N)(=O)=O)cc3)ncnc21 | 20% | – | – | –
3 | Cc1noc(NS(=O)(=O)c2ccc(NC(=O)Nc3ccccc3)cc2)c1C | < 10% | < 5% | – | –
4 | Cc1noc(NS(=O)(=O)c2ccc(NC(=O)Nc3ccc(Cl)c(Cl)c3)cc2)c1C | – | 36.8% | 0.14 µM | 13 µM
5 | Cc1noc(NS(=O)(=O)c2ccc(NC(=O)Nc3cc(Cl)cc(Cl)c3)cc2)c1C | – | 17.6% | – | 27 µM
6 | COc1ccc(S(=O)(=O)NCC(c2ccc3c(c2)OCO3)N2CCN(C)CC2)cc1OC (configuration not stated) | 20% | – | – | –
7 | Cc1noc(NS(=O)(=O)c2ccc(NC(=O)Nc3ccc(F)c(F)c3)cc2)c1C | < 10% | 11.3% | – | –
8 | Cc1noc(NS(=O)(=O)c2ccc(NC(=O)Nc3cccc(Cl)c3)cc2)c1C | – | 21.7% | – | ≥ 100 µM
9 | Cc1noc(NS(=O)(=O)c2ccc(NC(=O)Nc3cc(F)cc(F)c3)cc2)c1C | – | 10.2% | – | ≥ 100 µM
10 | CN(C)CCCN(C(=O)c1ccco1)c1nc2cc3c(cc2s1)OCO3 | 40% | – | – | –
11 | Cc1cc(NC(=O)CSc2ccc3nnc(CCNS(=O)(=O)c4ccccc4)n3n2)no1 | 20% | – | – | –
12 | CCc1nnc(NS(=O)(=O)c2ccc(NC(=O)Nc3ccc(C(F)(F)F)cc3)cc2)s1 | – | – | – | 10 µM
13 | Cc1noc(NS(=O)(=O)c2ccc(NC(=O)Nc3ccc(F)c(Cl)c3)cc2)c1C | – | 31.3% | – | 42 µM
14 | Cn1c(=O)[nH]c(=O)c2nc(NCCCO)n(CC(O)COc3ccccc3)c21 (configuration not stated) | 20% | – | – | –
15 | O=C(CSC1=NC(=O)N(CCCN2CCOCC2)C2CCCC12)Nc1ccc2c(c1)OCO2 (configuration not stated) | 20% | – | – | –
16 | CC1=C2C(=O)NC(SCC(=O)Nc3ccc(S(=O)(=O)NCCCC(=O)O)cc3)=NC2SC1C(=O)O (configuration not stated) | 30% | – | – | –
17 | COc1cc(NS(=O)(=O)c2ccc(NC(=O)Nc3cccc(Cl)c3)cc2)nc(OC)n1 | – | – | – | 6 µM
18 | COc1ccc(NC(=O)Nc2ccc(S(=O)(=O)Nc3onc(C)c3C)cc2)cc1OC | < 10% | 9.1% | – | –
19 | Cc1noc(NS(=O)(=O)c2ccc(NC(=O)Nc3ccc(C(F)(F)F)cc3)cc2)c1C | – | 32.7% | – | 45 µM
20 | Cc1ccc(NC(=O)Nc2ccc(S(=O)(=O)Nc3onc(C)c3C)cc2)cc1C | < 10% | 9.4% | 0.13 µM | –
